Measured values: article PMC11847389 (BMC Chemistry, 2025)

Columns and labels:
[1] = Pharmacokinetic study of pirtobrutinib in rats; type: in vivo, Sprague–Dawley rats
Method in brief: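 Six male Sprague–Dawley rats (8 weeks, 230 g ± 10 g), fasted 12 h, got a single intragastric 10 mg·kg-1 suspension in 0.5% CMC-Na. Ophthalmic-vein blood (200 µL, EDTA-K2) was drawn pre-dose and at 0.25–48 h; plasma was frozen at -80 °C. Plasma underwent cold-methanol protein precipitation with IS, then C18 UHPLC-MS/MS (0.5–500 ng/mL calibration). Parameters came from non-compartmental analysis.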

[2] = Stability of pirtobrutinib in rat plasma under different storage conditions; type: in vitro ADME; conditions: for Stability RE %: n = 6
Method in brief: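 Blank rat plasma was spiked 1:10 with working solution to make QCs of 1, 25 and 400 ng/mL, six replicates each. These were held at room temperature 4 h, in the autosampler at 4 °C 24 h, through three freeze-thaw cycles, or at -80 °C 30 days. Samples then underwent cold-methanol protein precipitation with IS and UHPLC-MS/MS; RSD% and RE% were reported.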

[3] = ref package insert of JAYPIRCA, cited from earlier work
[4] = in vitro, independent of concentration; ref package insert of JAYPIRCA; cited from earlier work
[5] = tested on: CYP3A4, UGT1A8 and UGT1A9; conditions: ref package insert of JAYPIRCA; cited from earlier work
[6] = cited from earlier work
[7] = tested on: mutant BTK C481S; conditions: cited from earlier work
[8] = tested on: mutant BTK C481T; conditions: cited from earlier work
[9] = tested on: mutant BTK C481R; conditions: cited from earlier work
[10] = tested on: CLL/SLL patients; conditions: 323 patients; cited from earlier work
[11] = tested on: patients with covalent BTKi-pretreated CLL; conditions: cited from earlier work
[12] = male, Sprague-Dawley, rat, plasma, po, 10 mg/kg

COc1ccc(F)cc1C(=O)NCc1ccc(-c2nn([C@@H](C)C(F)(F)F)c(N)c2C(N)=O)cc1 [Pirtobrutinib]
plasma concentration at last sampling timepoint ([1]; 48 h after intragastric 10 mg·kg−1, LLOQ 0.5 ng/ml): below the LLOQ
concentration at 0.25 h ([1]; male, Sprague-Dawley, rat, plasma, oral, 10 mg·kg−1): 140 ng/mL
AUC(0-inf) [1, 12]: 2350 ± 582 ng·h/mL
AUC(0-t) [1, 12]: 2340 ± 578 ng·h/mL
Cmax [1, 12]: 344 ± 56.6 ng/mL
MRT inf [1, 12]: 5.15 ± 0.94 h
MRT last [1, 12]: 5.05 ± 0.923 h
Tmax [1, 12]: 1.08 ± 0.736 h
half-life [1, 12]: 2.95 ± 0.121 h
Stability RE % ([2]; 1.0 ng/mL, autosampler 4 ℃, 24 h after preparation): -6.9%
Stability RE % ([2]; 25 ng/mL, autosampler 4 ℃, 24 h after preparation): -9.4%
Stability RE % ([2]; 400 ng/mL, autosampler 4 ℃, 24 h after preparation): -11.7%
Stability RE% value, three QC samples ([2]; all four storage conditions, absolute (±) value): < 11.7%
Stability RE % ([2]; rat plasma, 1.0 ng/mL, -80 ℃, 30 days): -1.8%
Stability RE % ([2]; rat plasma, 1.0 ng/mL, room temperature, 4 h): 0%
Stability RE % ([2]; rat plasma, 1.0 ng/mL, three freeze-thaw): -3.7%
Stability RE % ([2]; rat plasma, 25 ng/mL, -80 ℃, 30 days): 9.4%
Stability RE % ([2]; rat plasma, 25 ng/mL, room temperature, 4 h): 1.7%
Stability RE % ([2]; rat plasma, 400 ng/mL, three freeze-thaw): 6.0%
Stability in plasma ([2]; several storage and handling conditions): stable
mean apparent clearance ([3]; (37.2%) printed as spread): 2.05 L/h
median time to reach peak plasma concentration (tmax) ([3]; range 0.833 to 4.15 h): approximately 2 h
effective half-life [3]: approximately 19 h
absolute bioavailability ([3]; single oral 200 mg dose, range 75.9–90.9%): 85.5%
human protein binding [4]: 96%
metabolism in vitro [5]: primarily metabolized by CYP3A4 and direct glucuronidation by UGT1A8 and UGT1A9
permeability in vitro [6]: high
inhibition of autophosphorylation of Y223 [7]: can inhibit
inhibition of autophosphorylation of Y223 [8]: can inhibit
inhibition of autophosphorylation of Y223 [9]: can inhibit
dose-limiting toxicities [10]: no dose-limiting toxicities
patients discontinuing medication due to treatment-related AEs [10]: 1%
ORR versus venetoclax monotherapy [11]: significantly higher
